Screening data as filed in PubChem.
FAS TE block – blocks the thioesterase domain of human fatty acid synthase; P49327; recombinant FAS-TE, OMFH fluorogenic substrate, fluorescence endpoint; inhibition, % at 15 µM; 360,000 compounds, 0.67% hits; AID 602261;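 active means compounds whose normalised, plate-corrected inhibition of enzyme fluorescence in the single-dose primary screen is 50% or more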;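 further: 0% = DMSO with enzyme and 100% = substrate without enzyme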
Scp1 inh – blocks human Scp-1 phosphatase activity | Recombinant Scp1, phosphopeptide, malachite green phosphate absorbance | AID 493091 | Q9GZU7 | inhibition, % at 20 µM | 340,000 compounds, 0.88% hits;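 active means inhibition above about 50% at 20 µM, limit read from the data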;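 further: plate controls were DMSO wells with enzyme for no effect and wells lacking enzyme for full effect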
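Times: enzyme reaction 45 min at room temperature, colour 5 min, stabilisation 30 min. Material: SCP-1 catalytic fragment, aa 76-261. Medium: Acidic Tris acetate buffer with magnesium and detergent. Signal: colorimetric free-phosphate detection, absorbance 630 nm. Read-out basis: % inhibition of SCP-1 phosphate liberation. Reagent: Phosphorylated 17-residue peptide substrate.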
SUMO1 PPI mod – alters human SUMO1 binding to SIM partners | P63165 | SUMO1 binding to a labelled peptide, TR-FRET, 1 h | inhibition, % at 20 µM | 360,000 compounds, 0.33% hits; in the data active means inhibition above about 37%
STEP inh – STEP (human) phosphatase inhibition; P54829; inhibition, % at 20 µM; 360,000 compounds, 0.25% hits; recombinant STEP, OMFP fluorogenic substrate, fluorescence; AID 588621;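 active means inhibition at 20 µM, scaled per plate between control wells, above about 37%, limit read from the data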;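 further: 0% = DMSO with enzyme and substrate and 100% = substrate only without enzyme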
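Assay system: isolated STEP enzyme / Timing: 20 min at room temperature, dark / Doses: 20 µM, 1% DMSO / Technique: fluorescence intensity, excitation 480 nm, emission 540 nm / Reagent: fluorogenic phosphatase substrate OMFP at 25 µM final / Measure: percent inhibition scaled to no-enzyme and uninhibited-enzyme controls, plate-pattern corrected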
LMPTP inh – blocks human LMPTP phosphatase; P24666; recombinant LMPTP-A, OMFP fluorogenic substrate, fluorescence intensity; inhibition, % at 20 µM; 360,000 compounds, 0.22% hits;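 active means compounds that cut the enzyme signal by at least half of the control window in the single-dose screen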;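 further: plate controls were DMSO wells with enzyme plus substrate for no effect and substrate without enzyme for full effect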
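Test system – LMPTP-A enzyme · Amount – LMPTP-A at 0.625 nM final in the reaction · Buffer or medium – Bis-Tris pH 6.0, DTT, detergent · Reagent – OMFP 400 µM · Doses – single 20 µM dose · Schedule – reaction 50 min, room temperature, dark · Detection – fluorescence intensity of OMFP turnover product · Evaluation – percent inhibition versus substrate-only and uninhibited controls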
STEP conf – STEP (human) phosphatase inhibition, single concentration confirmation; shares compounds with STEP inh; recombinant STEP, OMFP fluorogenic substrate, fluorescence; inhibition, % at 20 µM; AID 623866; 520 compounds, 32% hits; call rule not given here;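 further: 0% = enzyme with substrate plus DMSO and 100% = substrate without enzyme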
Active calls of the source: *; x = not tested or not shown. This is a sample that favours compounds with a hit; in the whole collection about 1.9% have one here.

SMILES	FAS TE block	Scp1 inh	SUMO1 PPI mod	STEP inh	LMPTP inh	STEP conf
COC(=O)c1cccc(NC(=S)Nc2cccc(Cl)c2C)c1	-1	3	3	-3	2	x
CC1(C)CC(=O)C=C(NNC(=O)c2ccc(N)cc2)C1	-18	0	-1	120*	-1	6
COc1cccc(/C=N/Nc2ncnc3c2[nH]c2ccc(C)cc23)c1OC	6	20	90*	77*	26	4
COc1cc(NC(=O)c2ccc(-c3ccc(F)c(F)c3)c3ccoc23)cc(OC)c1OC	18	x	-8	2	2	x
Cc1ccc(Nc2nnc(-c3ccc4c(c3)OCO4)o2)c(C)c1	5	-17	-1	48*	2	4
Cn1nnc(NCc2cc(Br)ccc2OCc2ccccc2F)n1	5	-6	1	66*	-1	24
N#Cc1cc2cc3c(cc2nc1Cl)OCCO3	0	x	11	49*	22	20
Cc1nc(NC(N)=S)sc1C(=O)Nc1ccccc1	-7	3	0	50*	11	16
CC1(C)OC(=O)C2=C(C[C@@H](C3CCCCC3)O[C@H]2c2ccc(Cl)cc2)O1	27	x	1	4	2	x
NC1=NC[C@H](Cc2ccccc2)N1CCc1cccc(F)c1	-16	9	74*	70*	17	17
CCOc1ccccc1-c1noc(CCC(=O)NC2CCCCC2)n1	-2	-1	-1	92*	1	-1
CC[C@@H](NC(=O)Cn1cc(C)c(=O)[nH]c1=O)c1ccccc1	-5	1	0	-2	-1	x
C=CCn1c(N)c(C(=O)OC(C)CC)c2nc3ccccc3nc21 (configuration not stated)	-2	1	38	1	9	x
CCOCCCNC(=S)NC1CC2CCC(C1)N2Cc1ccccc1 (configuration not stated)	-5	-3	2	55*	1	25
CC(C)c1cc(Cn2c3ccccc3c(=O)n2C(C)Cn2cc(-c3ccccc3)nn2)on1 (configuration not stated)	x	x	1	x	-1	x
O=C(CCC(=O)NCCCc1ccccc1)NCCCc1ccccc1	-9	-3	0	119*	-2	15
O=C(Nc1ccc(C(=O)N2CCCCC2)cc1)c1cccs1	-2	-7	-17	68*	2	4
C[C@H](CO)N1C[C@H](C)[C@@H](CN(C)S(=O)(=O)c2ccccc2)Oc2ccc(NS(=O)(=O)c3ccccc3)cc2C1=O	1	24	0	-2	-1	x
CCN1C(=O)[C@H]2[C@@H](c3ccc(C)cc3)N3C(=O)N(c4cccc(Cl)c4)C(=O)[C@@]3(CC)[C@H]2C1=O	-3	-4	2	0	-2	x
CCN1CCN(c2nc(C)nc3c2sc(=S)n3C)CC1	0	-4	1	93*	3	-10
CCOC(=O)c1csc(-c2csc(CCNC(=O)c3ccccc3)n2)n1	-6	x	0	-1	-1	x
Cc1ccc(NC(=O)/C(C#N)=C/c2cc(C)n(-c3ccc(N4CCOCC4)c([N+](=O)[O-])c3)c2C)c(C)c1	10	-3	-1	1	3	x
CCOc1ccc(C(=S)N2CCN(C)CC2)cc1	-13	-7	0	81*	-1	48*
COc1ccc(Cc2nc3ccc(C(=O)NC(C)c4cnn(C)c4)cc3o2)cc1 (configuration not stated)	-2	5	0	0	0	x
Cc1c(C)c2ccc(OCC(=O)Nc3ccc(S(N)(=O)=O)cc3)c(C)c2oc1=O	-3	45	18	46*	31	74*
SMILES	FAS TE block	Scp1 inh	SUMO1 PPI mod	STEP inh	LMPTP inh	STEP conf
Cc1cc(OC(=O)c2ccccc2F)c([N+](=O)[O-])c(=O)[nH]1	-6	0	1	0	-1	x
NC(=O)c1sc2nc3c(c(-c4ccco4)c2c1N)CCCC3	-1	0	-10	4	0	x
Cc1nnc2sc(-c3ccc(NC(=O)c4ccc(-c5ccc(Cl)cc5Cl)o4)cc3)nn12	-1	36	31	95*	56*	60*
O=C(CCCN1C(=O)/C(=C/c2ccc3c(c2)OCO3)SC1=S)Nc1cccc(C(=O)O)c1	9	-5	-18	1	2	x
CCCCNC(=O)c1[nH]c(C2CCNCC2)nc1-c1cccc(C(F)(F)F)c1	x	x	-4	x	-2	x
COc1cc(CN(C(=O)c2ccco2)C2CCS(=O)(=O)C2)cc(OC)c1OC (configuration not stated)	-9	-7	5	3	-2	x
CCc1nc2c(OCCOc3ccc(F)cc3)cccn2c1N(C)C(=O)CC(C)C	-7	x	-7	3	0	x
c1ccc(OCCNc2nc(NCC3CC3)nc3cc(-c4ccccc4)sc23)cc1	-7	x	-3	43*	5	7
Cc1cc(Cl)ccc1NC(=S)N(CCCN1CCOCC1)Cc1cccs1	11	-2	0	57*	-2	12
Cc1ccc(C(=O)N/N=C\c2ccc(-c3ccc([N+](=O)[O-])cc3)o2)cn1	-3	1	24	60*	33	0
CC1(C)CC(=O)C=C(c2cccc(Br)c2)C1	1	-14	-13	4	-2	x
C/C(CC(C)C)=N\NS(=O)(=O)c1ccc(C)c([N+](=O)[O-])c1	3	1	-6	90*	-1	-4
CN1CCN(NC(=O)c2cc(S(=O)(=O)N3CCOCC3)c(Cl)cc2Cl)CC1	-12	-8	-2	-2	-6	x
O=C(NCCCNC(=O)c1cnccn1)c1ccc(Br)cc1	-1	-1	4	59*	-2	0
Cc1ccc(NC(=O)c2ccc3nc(N4CCOCC4)sc3c2)c(Cl)c1	-1	-10	5	84*	0	54*
O=C(c1cc(-n2cnnc2)ccc1Cl)N1CCN(c2nc(-c3ccccc3)cs2)CC1	43	1	-6	4	2	x
CCN1CCN(C(=S)c2ccc(OC)cc2)CC1	-9	1	2	73*	-1	31
O=C(O)c1ccc(NC(=O)c2ccccc2NC(=O)c2cccc(F)c2)cc1	-1	-8	2	68*	-2	13
O=C(O)c1ccc(NC(=S)NC(=O)c2ccc(-c3ccc(Br)cc3)o2)cc1	16	8	86*	97*	80*	11
O=C(O)c1ccccc1C(=O)NCC(O)c1ccccc1 (configuration not stated)	-4	-13	6	91*	-1	-4
COc1cc2ccccc2cc1C(=O)NC(=S)Nc1cccc(C(=O)O)c1	-28	22	9	42*	2	13
C[C@H](CO)N1C[C@H](C)[C@H](CN(C)Cc2ccc(-c3ccccc3)cc2)Oc2ccc(NS(=O)(=O)c3ccccc3)cc2CC1=O	27	12	9	-4	4	x
CC(C)(CC(=O)O)CC(=O)Nc1cc(C(F)(F)F)cc(C(F)(F)F)c1	-3	-3	2	-2	-1	x
